# A selection: hits, their analogues and other compounds. The true share with any hit is near 1.7%.
# CFTR F508del cor: correctors of CFTR F508del function in bronchial epithelial cells; hit rate 0.36% among 350,000; CFBE cells, YFP halide quenching; stimulated with forskolin plus potentiator P3; % fluorescence drop versus neutral controls; activity (quench increase), % at 7.58 µM; AID 720511;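 active = mean added fluorescence quench of at least 8% versus neutral control, with both replicates also reaching 8%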;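 also: cells transiently co-express mutant CFTR-F508del with the halide-sensitive YFP; corrector assay measuring rescue of mutant channel to the surface after 24 h compound exposure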
# Cneo AK release: causes C. neoformans cell lysis | adenylate kinase release luminescence, 4 h; normalised: neutral wells 0, clomiphene wells 100 | lysis activity, % at 15 µM | hit rate 0.2% among 360,000 | AID 651654;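 active = mean lysis activity across replicates of at least 80%, whatever share of replicates individually reach that level; inactive = mean lysis activity below 80%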
#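 Material: C. neoformans cells; Schedule: 4 h static compound exposure, 37 °C, read 1 h post-reagent; Measured by: adenylate kinase release luminescence; Read-out: signal increase indicating cell lysis; Controls: Clomiphene as positive lysis control.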
# CaV13 ICDI inh: Disruptors of the CACNA1D IQ motif to Ca2+-dependent inactivation inhibitor domain association, primary screening, Förster resonance energy transfer in intact living … | HEK cells, CFP/YFP FRET ICDI-IQ, plate reader, 10 min; percent FRET-ratio fall versus neutral wells | inhibition, % at 12.3 µM | hit rate 0.098% among 340,000 | AID 743397;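 active = mean replicate inhibition of at least 30% and at least 1% of replicates passing that level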;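 also: 0% = median of the neutral control wells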
# rRNA inh HTS: selective bacterial rRNA inhibition in E. coli | GFP signal change (wild-type ribosome), % (concentration not given with the values) | E. coli WT GFP vs humanized-ribosome RFP mutants, fluorescence, 24 h; active compounds read low; DMSO median 0, no signal -100 | hit rate 1.6% among 350,000;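 active = significant combined selectivity score with lowered wild-type GFP, culture density cut under 30%, mutant RFP and density less affected; inactive = any of these conditions unmet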
# Numbers without * were called inactive; . = no result given; + = active, no number.
SMILES,CFTR F508del cor,Cneo AK release,CaV13 ICDI inh,rRNA inh HTS
Oc1ccc(Br)cc1/C=N/NC(=S)NCCc1ccccc1,-0.8,11.4,-2.1,-47.0
COc1ccc(NC(=O)COC(=O)CNS(=O)(=O)c2ccccc2)cc1OC,14.0*,.,-1.3,13.3
NS(=O)(=O)c1cccc(NC(=O)Nc2ccc(Cl)cc2)c1,1.4,-3.4,-6.3,-31.4*
Cn1c(SCCOc2ccccc2F)nc2ccccc2c1=O,2.6,.,3.3,-28.1*
COc1ccc(S(=O)(=O)Nc2ccc3c(c2)[C@H]2C[C@H](CC(=O)O)O[C@H](CO)[C@H]2O3)cc1,-2.1,-5.2,.,0.4
O=C(Nc1ccc(F)cc1)c1ccc(CSc2ccc(Cl)cc2)o1,0.0,-3.3,-5.1,-31.8*
Cc1nc(-c2ccc(NC(=O)c3ccccc3C)cc2)cs1,0.2,-10.2,-5.0,-27.2*
O=C(CN1CCOCC1)N[C@H]1CC[C@H](CCNC(=O)C2CCCC2)O[C@@H]1CO,-2.1,58.5,.,2.8
CCOCCCn1c(=NC(=O)c2cccs2)c(C#N)cc2c(=O)n3cccc(C)c3nc21,-5.2,10.7,15.7,15.6
CC(C)NC(=O)N1C[C@H]2[C@@H](c3ccccc31)[C@H](CO)N2C(=O)Nc1cccc(F)c1,-1.6,0.9,.,0.4
Cc1csc(NC(=O)CSCC(=O)O)c1-c1nc2ccccc2s1,2.9,.,-15.8,-50.7*
CO[C@@H]1CN(C)C(=O)c2cc(C#N)ccc2OC[C@H]2O[C@@H](CC[C@H]2OC)CCN(C)C(=O)[C@H]1C,-1.0,-4.2,.,1.9
Cn1cc(/C=C2\SC(=O)N(c3ccc(O)cc3)C2=O)c2ccccc21,-2.2,-1.6,-6.2,-34.5*
CCNC(=O)Nc1ccc2c(c1)C(=O)N(C)[C@@H]1CC[C@@H](CC(=O)NCc3cccc(F)c3)O[C@H]1CO2,2.3,1.0,.,1.5
CC(C)COc1ccc(CNC(=S)NCc2ccccc2)cc1,.,181.9*,-11.6,.
CC(=O)c1cccc(NC(=S)NC2CCCCCCC2)c1,-0.4,129.0*,-7.0,-19.4
Nc1nn(-c2ccccc2)c2ccc([N+](=O)[O-])cc12,0.7,-0.8,-18.5,-20.9*
O=C(N/C(=C/c1ccc(Br)cc1)C(=O)N1CCCC1)c1ccccc1F,.,1.6,-3.0,.
Cc1ccc(NC(=O)c2ccc3c(c2)OCO3)cc1S(=O)(=O)N1CCOCC1,2.6,-0.5,-1.6,-17.6*
C[C@H]1CN([C@@H](C)CO)C(=O)c2cc(NS(=O)(=O)c3cn(C)cn3)ccc2O[C@@H]1CN(C)Cc1ccncc1,2.4,-1.0,.,2.3
C/C=C/c1ccc([C@H]2[C@@H](CN(C)S(C)(=O)=O)N(C(C)=O)[C@H]2CO)cc1,-1.0,-1.4,.,2.0
Cc1cccc(N2C(=O)C(O)=C(C(=O)c3cccs3)C2c2ccc(Cl)cc2)n1 (stereo not drawn),-0.2,.,-15.7,-33.8*
COc1cccc(S(=O)(=O)N(C)C[C@@H]2OCc3ccccc3-c3ccccc3C(=O)N([C@@H](C)CO)C[C@@H]2C)c1,-2.6,99.9*,.,-2.5
Cn1c(N)c(C(=O)COC(=O)c2cccc(S(=O)(=O)NCc3ccccc3)c2)c(=O)n(C)c1=O,-2.3,-3.0,-2.1,-49.7
CCCNC(=O)N(C)C[C@H]1Oc2cc(C#CC3CC3)ccc2S(=O)(=O)N([C@@H](C)CO)C[C@H]1C,-1.2,54.6,.,-3.3
SMILES,CFTR F508del cor,Cneo AK release,CaV13 ICDI inh,rRNA inh HTS
CC(C)Cn1cnc2c(SCc3ccccc3)nc(N)nc21,-2.7,-2.2,-4.2,-3.5
O=C1OC(Oc2ccccc2)(c2ccccc2)c2ccccc21 (stereo not drawn),.,-1.2,-5.1,.
COc1ccc(OC)c(/C=N/Nc2nc(C)cc(=O)[nH]2)c1,0.8,8.1,-4.8,4.7
O=C(COC(=O)Cc1ccsc1)Nc1cccc(F)c1,16.4*,0.4,-6.4,10.2
CCCN1[C@H](C(=O)OC)[C@@H](CO)[C@@H]2Cn3c(ccc(-c4cccc(C(=O)N(C)C)c4)c3=O)[C@@H]21,-2.3,.,.,5.8
CC(C)Oc1ncnc2c1[nH]c1ccccc12,10.0*,-5.1,-4.3,-9.2
CN1CCN(c2ccc(-c3cccc(NC(=O)COc4ccc(Cl)cc4)c3)nn2)CC1,-1.0,-6.6,-5.6,-29.9*
CCOc1ccccc1N(C(=O)Nc1ccc(Cl)cc1)C1=NCCS1,-1.2,-4.9,6.6,-21.2*
C[C@H](CO)N1C[C@H](C)[C@H](CN(C)S(=O)(=O)c2cn(C)cn2)OCCCC[C@H](C)Oc2ccc(NS(=O)(=O)c3ccccc3)cc2C1=O,-3.7,0.6,.,-2.2
CCOc1ccc(OCCN(C)Cc2ccccc2)cc1,.,.,-3.8,.
Cc1nn(-c2ccccc2)nc1C(=O)Nc1nnc(C(F)(F)F)s1,-3.5,8.2,1.7,-31.9*
CCCC#Cc1cnc2c(c1)C(=O)N([C@H](C)CO)C[C@@H](C)[C@@H](CN(C)C(=O)C1CCCCC1)O2,4.7,.,.,7.4
Cc1noc(C)c1NC(=O)N[C@@H]1C=C[C@@H](CC(=O)Nc2ccccc2)O[C@@H]1CO,-0.3,42.6,.,2.4
CCC(=O)n1nc(-c2ccccc2)nc1NCc1ccccc1,.,.,-3.6,-3.1
CN(c1ccccc1)S(=O)(=O)c1cccc(NC(=O)c2ccncc2)c1,0.1,.,-4.5,-15.4
COc1cc(/C=C2\SC(=Nc3ccccc3)NC2=O)cc(Cl)c1O,4.6,-1.7,-19.4,-4.1
CC1(CCc2ccccc2)NC(=O)N(CC(=O)Nc2ccc(OC(F)F)cc2)C1=O (stereo not drawn),0.3,-1.7,-3.5,-28.8*
Cc1cccc(NC(=S)N/N=C/c2cccc(O)c2)c1C,10.6*,0.1,-17.0,-23.5*
COc1ccc(CN(C)C[C@H]2Oc3ccc(NS(C)(=O)=O)cc3CC(=O)N([C@@H](C)CO)C[C@H]2C)cc1,2.0,81.4*,.,5.2
C/C(=C\c1ccco1)C1C(C#N)=C(N)Oc2n[nH]c(-c3ccccc3)c21 (stereo not drawn),.,-2.1,-8.1,.
O=C(NC[C@H]1CC[C@@H]2[C@@H](CN2C(=O)CN2CCOCC2)O1)NC1CCCCC1,-0.8,.,.,.
CC(C)CNC(=S)N1CCC(c2nc(-c3ccc(F)cc3)no2)CC1,2.6,16.2,-4.7,-25.6*
COc1ccc(C2(C)CC(C)(C)Nc3ccccc32)cc1 (stereo not drawn),2.9,-1.4,-2.0,-29.0*
COc1cccc(CNC(=O)c2cccnc2Sc2ccc(C)cc2C)c1,-2.4,2.5,-2.8,-31.0*
CCCN1C[C@H](C)[C@@H](OC)CN(C)C(=O)c2cc(NC(=O)c3cccc(F)c3)ccc2OC[C@@H]1C,0.1,116.6*,.,0.6
Cc1nc(N2CCCCC2)sc1C(=O)c1cccc([N+](=O)[O-])c1,5.2,.,-4.5,-6.2
Cc1noc(C)c1NC(=O)N(C)C[C@@H]1OCCCC[C@H](C)Oc2ccc(NC(=O)C3CCCCC3)cc2C(=O)N([C@@H](C)CO)C[C@H]1C,0.5,-1.6,.,-0.3
